# Assay results reported in article PMC10725268 (CPT: Pharmacometrics & Systems Pharmacology, 2023).
# Where a SMILES comes first, the peptide text is derived from it. Bridges are numbered along the chain shown (N, C = ends). [ ]: non-standard residue; d: D form. The star is where a group is joined. Heptanoyl(6-Me) = CC(C)CCCCC(=O)*; X1 = CC[C@H](C)CCCCC(=O)*; Dab = NCC[C@H](N)C(=O)O
# What was measured:
# patients receiving PMB = conditions: cited from earlier work
# critically ill patients [1] = test: Clinical outcome during intravenous PMB treatment; format: in vivo, human
# Procedure, shortened: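 Single-centre ICU cohort, August 2020–July 2022: adults on intravenous PMB for ≥2 days with MDR Gram-negative infection. Excluded: baseline creatinine >1.5 mg/dl, prior renal replacement, or a changed maintenance dose. Prognosis and adverse events were taken from hospital records. AKI and non-AKI groups were compared by chi-square or Fisher's exact test.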
# critically ill patients [2] = format: in vivo, human
# Procedure, shortened: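 Intravenous dosing: 2.5 mg/kg loading dose (not all patients), then 2.5–3 mg/kg/day in two divided doses. After ≥48 h, mid-interval plasma concentration was sampled 6 h post-dose. Variables with p < 0.05 in univariate logistic regression entered forward-stepwise multivariate regression, with fit checked by Hosmer–Lemeshow. ROC cutoff was taken at the maximum Youden index. AKI probability came from a logistic equation on C1/2t.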
# critically ill patients [3] = test: PMB-induced acute kidney injury; format: in vivo, human
# Procedure, shortened: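 ICU adults (>18 years) with MDR Gram-negative infection, given intravenous PMB (sulfate) for ≥2 days with plasma monitoring. Excluded: baseline serum creatinine >1.5 mg/dl or prior renal replacement. AKI (KDIGO) was a serum creatinine rise ≥0.3 mg/dl within 48 h, >1.5-fold within 7 days, or urine output <0.5 ml/kg/h for >6 h.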
# [4] = Estimation of PMB AUC0-24 from timed steady-state plasma concentrations; format: in vivo, human; conditions: mean ± SD; for AUC(0-t): human, iv, AUC0–24, trapezoidal area
# [5] = Steady-state plasma concentrations of PMB; format: in vivo; conditions: human, iv
# Procedure, shortened: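 Blood drawn after ≥48 h of dosing; peak taken immediately after infusion end. Samples centrifuged 885 g, 10 min; supernatant stored −80°C. PMB1 and PMB2 measured by UPLC-MS/MS on a C18 column (2.6 μm, 3.0 × 50 mm), 40°C, 0.3 ml/min. Gradient: 0.1% formic acid in water versus acetonitrile. Total PMB is the sum of PMB1 and PMB2.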
# [6] = one-compartment model, AKI (n = 30)
# [7] = one-compartment model, Non-AKI (n = 25)
# [8] = one-compartment model, Overall (n = 55)
compound,measurement,setting,value
"CC[C@H](C)CCCCC(=O)N[C@@H](CCN)C(=O)N[C@H](C(=O)N[C@@H](CCN)C(=O)N[C@H]1CCNC(=O)[C@H]([C@@H](C)O)NC(=O)[C@H](CCN)NC(=O)[C@H](CCN)NC(=O)[C@H](CC(C)C)NC(=O)[C@@H](Cc2ccccc2)NC(=O)[C@H](CCN)NC1=O)[C@@H](C)O [PMB1, polymyxin B1] (X1-[Dab]T[Dab][Dab][Dab][dF]L[Dab][Dab]T; lactam 4-C)",peak concentration above which the probability of AKI would be >50%,patients receiving PMB; ref 17 (Deng et al.),> 5.23 µg/mL
"CC[C@H](C)CCCCC(=O)N[C@@H](CCN)C(=O)N[C@H](C(=O)N[C@@H](CCN)C(=O)N[C@H]1CCNC(=O)[C@H]([C@@H](C)O)NC(=O)[C@H](CCN)NC(=O)[C@H](CCN)NC(=O)[C@H](CC(C)C)NC(=O)[C@@H](Cc2ccccc2)NC(=O)[C@H](CCN)NC1=O)[C@@H](C)O [PMB, polymyxin B] (X1-[Dab]T[Dab][Dab][Dab][dF]L[Dab][Dab]T; lactam 4-C)",30-day mortality rate,critically ill patients [1]; AKI group,46.7%
same,30-day mortality rate,critically ill patients [1]; non-AKI group,20%
same,optimal cutoff value of C1/2t for predicting PMB-induced AKI,"critically ill patients [2]; ROC curve, Youden index, p = 0.002, 66.7% sensitivity, 72% specificity",3.47 µg/mL
same,C1/2t at which the probability of AKI was >50%,"critically ill patients [2]; univariate logistic regression, Equation 5",≥ 3.24 mg/L
same,overall AKI incidence,"critically ill patients [3]; 30 of 55 patients on intravenous PMB, KDIGO definition",54.5%
same,patients who developed AKI on Day 3,critically ill patients [3]; after PMB administration,13.3%
same,patients who developed AKI within 7 days,critically ill patients [3]; share of the AKI group (n = 30),46.7%
same,AUC(0-t),"[4]; based on Cmin(B) and Cmax(B), AKI (n = 30)",128 ± 36.2 µg·h/mL
same,AUC(0-t),"[4]; based on Cmin(B) and Cmax(B), Non-AKI (n = 25)",102 ± 30.9 µg·h/mL
same,AUC(0-t),"[4]; based on Cmin(B) and Cmax(B), Overall (n = 55)",116 ± 36 µg·h/mL
same,AUC(0-t),"[4]; based on Cmin(B), C1/2t(B), and Cmax(B), AKI (n = 30)",110 ± 31.3 µg·h/mL
same,AUC(0-t),"[4]; based on Cmin(B), C1/2t(B), and Cmax(B), Non-AKI (n = 25)",85.4 ± 24.4 µg·h/mL
same,AUC(0-t),"[4]; based on Cmin(B), C1/2t(B), and Cmax(B), Overall (n = 55)",99.1 ± 30.8 µg·h/mL
same,"AUC0–24, first-order pharmacokinetic equation, based on C1/2t(B) and Cmax(B) (AUC1/2t,max)",[4]; [6],103.7 ± 31.2 µg·h/mL
same,"AUC0–24, first-order pharmacokinetic equation, based on Cmin(B) and C1/2t(B)",[4]; [6],100.7 ± 34.8 µg·h/mL
same,"AUC0–24, first-order pharmacokinetic equation, based on Cmin(B) and Cmax(B)",[4]; [6],115.7 ± 35.1 µg·h/mL
same,"AUC0–24, first-order pharmacokinetic equation, based on Cmin(B) and C1/2t(B)",[4]; [7],72.8 ± 21.2 µg·h/mL
same,"AUC0–24, first-order pharmacokinetic equation, based on Cmin(B) and Cmax(B)",[4]; [7],90.2 ± 28.4 µg·h/mL
same,"AUC0–24, first-order pharmacokinetic equation, based on Cmin(B) and C1/2t(B)",[4]; [8],88.1 ± 32.3 µg·h/mL
same,"AUC0–24, first-order pharmacokinetic equation, based on Cmin(B) and Cmax(B)",[4]; [8],104.1 ± 34.4 µg·h/mL
same,trough concentration limit suggested to reduce the risk of AKI,patients receiving PMB; ref 16 (Han et al.),< 3.13 mg/L
same,nephrotoxicity compared with colistin,patients receiving PMB; systematic review and meta-analysis,lower nephrotoxicity than colistin
"CC(C)CCCCC(=O)N[C@@H](CCN)C(=O)N[C@H](C(=O)N[C@@H](CCN)C(=O)N[C@H]1CCNC(=O)[C@H]([C@@H](C)O)NC(=O)[C@H](CCN)NC(=O)[C@H](CCN)NC(=O)[C@H](CC(C)C)NC(=O)[C@@H](Cc2ccccc2)NC(=O)[C@H](CCN)NC1=O)[C@@H](C)O [PMB2, polymyxin B2] ({Heptanoyl(6-Me)}-[Dab]T[Dab][Dab][Dab][dF]L[Dab][Dab]T; lactam 4-C)",Cmax,[5],1000 ng/mL
